PMC8335715 (Medicinal Chemistry Research, 2021)

Target: rat lens ALR2 (Rattus norvegicus, UniProt P07943)
Test: ALR2 enzyme inhibition assay
Format: biochemical
Details: ratio IC50 ALR1 / IC50 ALR2; called SF in text
Procedure, shortened: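 Rat lens enzyme (male Wistar) was partially purified: homogenised in cold water, spun at 10.000 g, fractionated with ammonium sulfate (40/50/75%). Substrate was D,L-glyceraldehyde in 0.067 M phosphate, pH 6.2, at 30 °C. Substrate started the reaction, and a substrate-free blank corrected NADPH oxidation. Test compound was in NaHCO3 or DMSO (1% final). IC50 came from least-squares fit of the linear semilog portion (25–75% inhibition), at least two experiments. The selectivity index was calculated against kidney-enzyme IC50.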

| SMILES | Selectivity index (ALR1/ALR2) |
| --- | --- |
| COc1ccc(/C=C2\SC(=Nc3nc4ccc(OC)cc4s3)NC2=O)cc1 [Compound 3, (Z)-2-((6-methoxybenzo[d]thiazol-2-yl)imino)-5-(4-methoxybenzylidene)thiazolidin-4-one] | < 1 |
| COc1ccc2nc(/N=C3/NC(=O)C(=Cc4ccc(O)c(OC)c4)S3)sc2c1 [Compound 4, (Z)-5-(4-hydroxy-3-methoxybenzylidene)-2-((6-methoxybenzo[d]thiazol-2-yl)imino) thiazolidin-4-one] | < 1 |
| COc1ccc2nc(/N=C3/NC(=O)C(=Cc4ccc(O)cc4)S3)sc2c1 [Compound 2, (Z)-5-(4-hydroxybenzylidene)-2-((6-methoxybenzo[d]thiazol-2-yl)imino)thiazolidin-4-one] | < 1 |
